ChEMBL document CHEMBL5029150, “Controlling Intramolecular Interactions in the Design of Selective, High-Affinity Ligands for the CREBBP Bromodomain” (J Med Chem, 2021)
Active and inactive are the calls of the source.

What was measured:
Conditions in all cases: dose microM <=1
[1] = target: T1, Bromodomain-containing protein 7 (Homo sapiens) (UniProt Q9NPI1); experiment: Binding affinity to human BRD7 assessed as dissociation constant up to 1 uM by BROMOscan assay
T1 sequence (whole entry): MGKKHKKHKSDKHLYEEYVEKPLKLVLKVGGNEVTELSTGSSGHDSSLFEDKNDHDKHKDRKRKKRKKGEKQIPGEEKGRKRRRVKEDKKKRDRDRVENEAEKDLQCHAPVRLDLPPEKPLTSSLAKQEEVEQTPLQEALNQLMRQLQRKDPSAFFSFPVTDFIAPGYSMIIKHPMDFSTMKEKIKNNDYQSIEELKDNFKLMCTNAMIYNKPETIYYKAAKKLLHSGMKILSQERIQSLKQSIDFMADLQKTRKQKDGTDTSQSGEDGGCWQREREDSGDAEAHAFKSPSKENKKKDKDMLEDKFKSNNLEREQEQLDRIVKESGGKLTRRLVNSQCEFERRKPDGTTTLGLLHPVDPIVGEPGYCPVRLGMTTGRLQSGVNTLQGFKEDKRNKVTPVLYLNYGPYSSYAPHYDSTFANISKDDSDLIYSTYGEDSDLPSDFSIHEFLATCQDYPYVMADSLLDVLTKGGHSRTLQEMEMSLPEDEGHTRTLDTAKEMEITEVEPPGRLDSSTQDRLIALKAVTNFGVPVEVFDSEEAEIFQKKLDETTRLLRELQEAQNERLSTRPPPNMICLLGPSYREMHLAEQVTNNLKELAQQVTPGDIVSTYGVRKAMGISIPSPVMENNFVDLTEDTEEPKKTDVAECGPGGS
Outline: (§1)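 BROMOscan competition binding panel of 12 phylogenetically diverse bromodomains, including the CREBBP and EP300 bromodomains.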

[2] = target: SWI/SNF-related matrix-associated actin-dependent regulator of chromatin subfamily A member 4 (Homo sapiens) (UniProt P51532); experiment: Binding affinity to human SMARCA4 assessed as dissociation constant up to 1 uM by BROMOscan assay; outline: as §1
Sequence of SWI/SNF-related matrix-associated actin-dependent regulator of chromatin subfamily A member 4 (Homo sapiens) (P51532 whole entry): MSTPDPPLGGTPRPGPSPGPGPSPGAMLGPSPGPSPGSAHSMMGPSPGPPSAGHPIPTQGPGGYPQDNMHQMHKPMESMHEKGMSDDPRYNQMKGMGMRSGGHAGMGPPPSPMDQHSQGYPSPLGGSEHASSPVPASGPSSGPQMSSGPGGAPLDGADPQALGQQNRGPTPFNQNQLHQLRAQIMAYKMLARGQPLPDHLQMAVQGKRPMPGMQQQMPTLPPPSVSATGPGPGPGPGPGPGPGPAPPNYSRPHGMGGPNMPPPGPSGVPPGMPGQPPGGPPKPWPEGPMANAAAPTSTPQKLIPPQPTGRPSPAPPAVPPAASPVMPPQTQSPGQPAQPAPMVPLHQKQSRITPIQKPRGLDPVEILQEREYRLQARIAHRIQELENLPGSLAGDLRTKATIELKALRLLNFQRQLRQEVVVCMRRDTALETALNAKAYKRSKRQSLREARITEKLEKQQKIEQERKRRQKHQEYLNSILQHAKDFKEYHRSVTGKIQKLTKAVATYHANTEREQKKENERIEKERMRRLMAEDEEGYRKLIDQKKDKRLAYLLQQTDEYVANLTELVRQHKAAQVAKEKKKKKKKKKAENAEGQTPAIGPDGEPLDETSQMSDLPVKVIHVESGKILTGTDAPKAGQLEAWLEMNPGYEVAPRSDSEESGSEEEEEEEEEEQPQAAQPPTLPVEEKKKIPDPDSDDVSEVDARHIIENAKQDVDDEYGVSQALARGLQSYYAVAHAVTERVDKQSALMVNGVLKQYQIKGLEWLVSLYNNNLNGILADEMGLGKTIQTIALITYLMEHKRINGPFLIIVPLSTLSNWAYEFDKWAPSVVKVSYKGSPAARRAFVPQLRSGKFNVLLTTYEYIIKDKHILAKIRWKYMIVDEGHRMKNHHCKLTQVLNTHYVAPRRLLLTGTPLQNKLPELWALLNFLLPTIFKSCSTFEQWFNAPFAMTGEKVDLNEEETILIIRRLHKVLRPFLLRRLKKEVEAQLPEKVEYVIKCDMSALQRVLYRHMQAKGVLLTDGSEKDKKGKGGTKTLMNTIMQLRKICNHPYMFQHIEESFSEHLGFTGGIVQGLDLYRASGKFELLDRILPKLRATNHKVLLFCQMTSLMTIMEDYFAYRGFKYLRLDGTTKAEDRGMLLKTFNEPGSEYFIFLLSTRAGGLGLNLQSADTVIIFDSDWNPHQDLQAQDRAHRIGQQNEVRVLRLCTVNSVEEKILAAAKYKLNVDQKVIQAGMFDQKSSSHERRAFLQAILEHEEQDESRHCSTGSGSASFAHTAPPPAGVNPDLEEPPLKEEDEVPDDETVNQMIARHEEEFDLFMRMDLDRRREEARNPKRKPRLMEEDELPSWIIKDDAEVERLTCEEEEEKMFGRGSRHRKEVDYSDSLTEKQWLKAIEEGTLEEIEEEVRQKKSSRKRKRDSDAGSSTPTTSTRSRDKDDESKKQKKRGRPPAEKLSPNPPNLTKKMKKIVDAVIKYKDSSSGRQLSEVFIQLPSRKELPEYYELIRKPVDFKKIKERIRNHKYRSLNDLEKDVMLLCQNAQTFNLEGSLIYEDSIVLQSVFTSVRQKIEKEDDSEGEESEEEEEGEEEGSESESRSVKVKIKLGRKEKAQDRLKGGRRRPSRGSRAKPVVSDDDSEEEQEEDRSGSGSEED

Peregrin (Homo sapiens) = target: T2, Peregrin (Homo sapiens) (UniProt P55201); experiment: Binding affinity to human BRPF1 assessed as dissociation constant up to 1 uM by BROMOscan assay; outline: as §1
T2 sequence (whole entry): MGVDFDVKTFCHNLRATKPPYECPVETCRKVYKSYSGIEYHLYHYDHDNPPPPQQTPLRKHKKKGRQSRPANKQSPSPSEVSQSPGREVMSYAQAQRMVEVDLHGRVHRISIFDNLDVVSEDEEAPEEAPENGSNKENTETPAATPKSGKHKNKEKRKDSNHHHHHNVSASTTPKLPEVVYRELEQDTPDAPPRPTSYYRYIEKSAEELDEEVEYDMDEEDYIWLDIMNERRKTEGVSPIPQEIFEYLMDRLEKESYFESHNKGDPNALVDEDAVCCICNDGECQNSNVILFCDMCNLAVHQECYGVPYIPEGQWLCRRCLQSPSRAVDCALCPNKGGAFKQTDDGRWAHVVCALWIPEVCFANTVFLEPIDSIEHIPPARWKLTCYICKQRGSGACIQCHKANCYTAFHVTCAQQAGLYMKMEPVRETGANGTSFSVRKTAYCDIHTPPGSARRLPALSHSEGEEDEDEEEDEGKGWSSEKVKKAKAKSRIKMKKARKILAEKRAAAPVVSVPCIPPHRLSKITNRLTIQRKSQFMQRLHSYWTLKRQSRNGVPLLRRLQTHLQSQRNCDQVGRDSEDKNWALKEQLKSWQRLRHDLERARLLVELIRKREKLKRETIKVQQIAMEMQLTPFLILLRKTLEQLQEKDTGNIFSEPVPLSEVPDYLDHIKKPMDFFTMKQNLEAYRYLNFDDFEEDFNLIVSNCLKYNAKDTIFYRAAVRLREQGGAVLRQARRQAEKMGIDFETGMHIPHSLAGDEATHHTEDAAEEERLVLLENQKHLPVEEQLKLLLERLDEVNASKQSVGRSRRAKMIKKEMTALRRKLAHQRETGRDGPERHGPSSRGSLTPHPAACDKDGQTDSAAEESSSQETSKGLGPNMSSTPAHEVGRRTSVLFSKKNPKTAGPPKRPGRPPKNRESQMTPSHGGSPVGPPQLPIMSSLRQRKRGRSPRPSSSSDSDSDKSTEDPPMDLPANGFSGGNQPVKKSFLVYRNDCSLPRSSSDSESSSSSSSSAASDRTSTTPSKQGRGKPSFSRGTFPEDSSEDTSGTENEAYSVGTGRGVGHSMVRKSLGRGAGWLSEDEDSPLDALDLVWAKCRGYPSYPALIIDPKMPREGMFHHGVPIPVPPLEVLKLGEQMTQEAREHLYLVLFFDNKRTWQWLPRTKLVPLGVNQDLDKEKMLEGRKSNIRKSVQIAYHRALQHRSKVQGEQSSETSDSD

[3] = target: T3, Bromodomain-containing protein 9 (Homo sapiens) (UniProt Q9H8M2); experiment: Binding affinity to human BRD9 assessed as dissociation constant up to 1 uM by BROMOscan assay; outline: as §1
T3 sequence (whole entry): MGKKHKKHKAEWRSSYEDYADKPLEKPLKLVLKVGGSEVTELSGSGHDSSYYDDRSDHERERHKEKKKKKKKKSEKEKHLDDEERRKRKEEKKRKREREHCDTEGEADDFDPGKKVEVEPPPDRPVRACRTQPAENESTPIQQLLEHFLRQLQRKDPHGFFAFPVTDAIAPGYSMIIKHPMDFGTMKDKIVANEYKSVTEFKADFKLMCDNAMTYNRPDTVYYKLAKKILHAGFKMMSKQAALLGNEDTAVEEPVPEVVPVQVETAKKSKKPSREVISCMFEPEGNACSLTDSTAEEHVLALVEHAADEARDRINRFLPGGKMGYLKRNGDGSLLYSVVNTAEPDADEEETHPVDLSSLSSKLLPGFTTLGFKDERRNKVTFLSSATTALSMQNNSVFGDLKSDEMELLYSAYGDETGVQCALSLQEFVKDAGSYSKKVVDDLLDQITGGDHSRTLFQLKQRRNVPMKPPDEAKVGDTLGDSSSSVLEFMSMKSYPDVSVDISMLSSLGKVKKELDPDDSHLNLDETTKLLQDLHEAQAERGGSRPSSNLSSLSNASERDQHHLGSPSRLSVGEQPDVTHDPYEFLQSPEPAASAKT

Measured: Activity

COc1ccc2c(c1)N(CCC/C=C/c1cccc3c1N[C@@H](C)CC(=O)N3)CCC2
inactive: all assays above

COc1ccc2c(c1)N(CCC/C=C/c1cccc3c1N[C@H](C)CC(=O)N3)CCC2
inactive: all assays above
